Compound activity from PubChem.
Scp-1 inhibitor = blocks human Scp-1 phosphatase activity | Q9GZU7 | Recombinant Scp1, phosphopeptide, malachite green phosphate absorbance | inhibition, % at 20 µM | hit rate 0.88% among 340,000 | AID 493091;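 active = inhibition above about 50% at 20 µM, limit read from the data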
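Test system: SCP-1 phosphatase catalytic domain, residues 76-261 | Compound dosing: One concentration, 20 µM, with 1.0% DMSO | Schedule: 45 min room-temperature reaction, 5 min colour, 30 min stabiliser | Detection: Absorbance at 630 nm | Read-out basis: % inhibition of SCP-1 phosphate liberation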
DNMT1 block = DNMT1 (human) enzyme inhibition; DNMT1 molecular beacon, Hinp1I cleavage, fluorescence; P26358; inhibition (reported as % activation of signal), % at 10 µM; hit rate 0.83% among 360,000; in the data active = inhibition above about 50%
NadD block = NadD (S. aureus) enzyme inhibition; purified NadD enzyme, colorimetric absorbance read-out; inhibition, % at 20 µM; AID 602399; hit rate 0.78% among 360,000; in the data active = inhibition above about 26%
STEP block = blocks human striatal-enriched tyrosine phosphatase; hit rate 0.25% among 360,000; inhibition, % at 20 µM; P54829; AID 588621; recombinant STEP, OMFP fluorogenic substrate, fluorescence;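 active = inhibition at 20 µM, scaled per plate between control wells, above about 37%, limit read from the data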
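Measure: Control-normalized % inhibition with plate pattern correction | Test system: STEP phosphatase, cell-free reaction | Medium: pH 6.0 Bis-Tris with DTT and Tween 20 | Technique: Fluorescence, 480/540 nm | Times: Reaction 20 min, ambient temperature | Doses: Single compound dose of 20 µM, 1% DMSO final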
SUMO1-SIM PPI = SUMO1-SIM interaction modulation; P63165; SUMO1 binding to a labelled peptide, TR-FRET, 1 h; inhibition, % at 20 µM; hit rate 0.33% among 360,000; in the data active = inhibition above about 37%
Target sequence (P63165 whole entry, looked up): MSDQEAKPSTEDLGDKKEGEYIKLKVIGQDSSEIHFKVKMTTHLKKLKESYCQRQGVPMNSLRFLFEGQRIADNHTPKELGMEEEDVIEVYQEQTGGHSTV
LMPTP block = LMPTP (human) inhibition; P24666; recombinant LMPTP-A, OMFP fluorogenic substrate, fluorescence intensity; inhibition, % at 20 µM; hit rate 0.22% among 360,000;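 active = compounds that cut the enzyme signal by at least half of the control window in the single-dose screen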
Target sequence (P24666 whole entry, looked up): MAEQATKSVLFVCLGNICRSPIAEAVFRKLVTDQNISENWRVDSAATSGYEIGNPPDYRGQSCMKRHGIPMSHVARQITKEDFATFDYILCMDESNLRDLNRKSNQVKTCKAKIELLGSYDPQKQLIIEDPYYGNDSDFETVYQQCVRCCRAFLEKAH
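Test system – LMPTP-A enzyme · Amount – LMPTP-A at 0.625 nM final in the reaction · Buffer or medium – Bis-Tris pH 6.0, DTT, detergent · Reagent – OMFP 400 µM · Doses – single 20 µM dose · Schedule – reaction 50 min, room temperature, dark · Detection – fluorescence intensity of OMFP turnover product · Evaluation – percent inhibition versus substrate-only and uninhibited controls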
Scp1 confirm = Scp-1 (human) inhibition, single-dose confirmed. shares compounds with Scp-1 inhibitor. recombinant SCP-1 catalytic domain, phosphate release, malachite green absorbance. inhibition, % at 20 µM. hit rate 61% among 2,500
Scp-1 MG ctr = interferes with malachite green readout, flagging false Scp-1 hits; shares compounds with Scp-1 inhibitor; Colorimetric interference counterscreen, malachite green absorbance 630 nm; apparent inhibition (interference), % at 20 µM; 2,500 tested, under 10 active; AID 540313;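 note: compounds added after enzyme reaction finished so only phosphate colour detection is probed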
Scp1 DSF = binds human Scp-1, shifting its melting temperature. shares compounds with Scp-1 inhibitor. Recombinant SCP1, Sypro Orange thermal shift Tm. thermal shift relative to vanadate control, % at 40 µM. hit rate 25% among 1,500;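 active = substances whose mean melting-temperature shift, as a percentage of the reference inhibitor's shift, reaches about 5.3%, limit read from the data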
DNMT1 confirm = DNMT1 inhibition confirmation, single concentration; AID 602385; hit rate 8% among 2,300; shares compounds with DNMT1 block; DNMT1 molecular beacon HinP1I cleavage, fluorescence; inhibition, % at 10 µM;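 active = average inhibition of at least 30% in the single-concentration confirmation test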
Beacon interf = beacon fluorescence artifact counter-screen; shares compounds with DNMT1 block; DNMT1 molecular beacon spectral interference counterscreen, fluorescence 485/520; activation (fluorescence interference), % at 10 µM; hit rate 1% among 2,300; AID 602387;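 active = activation of at least 30% at 10 µM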;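 note: DNMT1 catalytic domain with a HinP1I cleavage step and a FAM/dabcyl DNA beacon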
Numbers stand for hits; . = inactive; / = no result given. Rows were chosen to be rich in hits. Some 2.4% of all compounds tested hit in one or more screens of this group.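 Rule for the calls, unless noted: active = inhibition of at least 30% at 20 µM; inactive = the rest.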

SMILES | Scp-1 inhibitor | DNMT1 block | NadD block | STEP block | SUMO1-SIM PPI | LMPTP block | Scp1 confirm | Scp-1 MG ctr | Scp1 DSF | DNMT1 confirm | Beacon interf
CC(C)CCNC(=O)C1CC(=O)N(CCc2ccccc2)C1 (centres undefined) | . | . | . | . | . | . | / | / | / | / | /
CCc1cc(=O)oc2cc(OCC(=O)NCCCn3ccnc3)c(Cl)cc12 | . | . | . | . | . | . | / | / | / | / | /
Cc1onc(-c2ccccc2Cl)c1C(=O)NCc1ccco1 | 83 | 63 | . | . | . | . | . | . | / | . | .
O=C(O)c1cccc(-n2cccc2/C=C2/NC(=O)N(c3cccc(Cl)c3)C2=O)c1 | 85 | 97 | . | . | . | . | 64 | . | . | . | .
CCC1(CC)NC(=O)N(CC(=O)Nc2sc3c(c2C(N)=O)CCC3)C1=O | 68 | 77 | . | . | . | . | 61 | . | 12 | . | .
